From PubChem
The list is not random: actives were taken first. Their share in the collection is about 6%.
E coli WT exp: growth inhibitors of E. coli BW25113 wild type; OD600 absorbance; growth inhibition, % at 100 µM; 98,000 tested, 0.15% active;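 active = growth inhibition above about 50% at one test dose, limit read from the data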;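 note: growth measured after 20 h incubation at 37 °C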
tolC growth inh: E. coli tolC mutant growth inhibition. E. coli BW25113 tolC mutant growth, OD615. AID 573. growth inhibition, % at 10 µM (by protocol). 65,000 tested, 2.2% active;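 active = growth inhibition at or above a cutoff equal to the mean over every tested compound plus 3 SD, cut at about 60% in these data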;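 note: growth measured after 20 h incubation at 37 °C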
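Test system: E. coli BW25113 ΔtolC::kan bacteria; incubation: 37 °C, 20 h exposure; medium: LB broth supplemented with 50 µg/mL kanamycin; read-out basis: percent growth inhibition; signal: A615 absorbance measurement; compound: 10 µM final, single dose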
PostGolgi yeast: growth inhibition of a yeast mutant, post-Golgi transport screen. post-Golgi transport phenotypic cell assay. inhibition, % at 10 µM. 98,000 tested, 0.9% active. AID 739;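 note: yeast cells grown in 1536-well plates; yeast grown about 18 h at 30C before absorbance read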
PostGolgi ctrl: inhibits growth of the yeast control strain | efflux-deficient yeast background strain, growth absorbance A615, 16 h | inhibition, % at 10 µM | 98,000 tested, 5% active
EphB4 ephrin blk: antagonists of human EphB4-ephrin-B2 interaction; EphB4 LBD / TNYL-RAW-Alexa532 peptide, fluorescence polarization; inhibition, % at 7 µM; 97,000 tested, 0.15% active; AID 720;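 active = inhibition above the screen-wide mean inhibition plus 3 SD, cut at about 15% in these data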
Numbers stand for hits. Cut-off read from the data, not from the text of the source, unless noted: active = inhibition above about 30%; inactive = the rest.

For CCOCCCNS(=O)(=O)c1ccc(Br)cc1 the results were E coli WT exp inactive, tolC growth inh inactive, PostGolgi yeast inactive, PostGolgi ctrl inactive and EphB4 ephrin blk inactive.
For CCOC(=O)CN1C(=O)C(Sc2n[nH]c(-c3ccccc3)n2)CCc2ccccc21 (centres undefined) the results were E coli WT exp inactive, PostGolgi yeast inactive, PostGolgi ctrl inactive and EphB4 ephrin blk inactive.
`CCOC(=O)c1c(C)oc2c1c(C(c1cccnc1)N1CCOCC1)c(O)c1ccccc12` (centres undefined) gave E coli WT exp inactive, PostGolgi yeast inactive, PostGolgi ctrl 37 and EphB4 ephrin blk inactive.
O=C(Nc1ccccc1)Nc1ccc(S(=O)(=O)N2CCCCC2)cc1 was read as E coli WT exp inactive, tolC growth inh 100.0, PostGolgi yeast inactive, PostGolgi ctrl 30.2 and EphB4 ephrin blk inactive.
Screening O=C(Nc1cccnc1)c1cc(-c2ccc3c(c2)OCO3)on1 returned E coli WT exp inactive, tolC growth inh inactive, PostGolgi yeast inactive, PostGolgi ctrl inactive and EphB4 ephrin blk inactive.
For COc1ccc(-c2cc(C(=O)N3CCCc4ccccc43)no2)cc1 the results were E coli WT exp inactive, tolC growth inh 63, PostGolgi yeast inactive, PostGolgi ctrl inactive and EphB4 ephrin blk inactive.
`COc1ccccc1N1CCN(C(=O)Cc2cccs2)CC1` gave E coli WT exp inactive, tolC growth inh inactive, PostGolgi yeast inactive, PostGolgi ctrl 38 and EphB4 ephrin blk inactive.
Screening O=S(=O)(Nc1ccc(-c2nc3cccnc3s2)cc1)c1cccs1 returned E coli WT exp inactive, tolC growth inh inactive, PostGolgi yeast inactive, PostGolgi ctrl inactive and EphB4 ephrin blk inactive.
For CC(C)c1ccc(C(=O)CSc2n[nH]c(-c3ccncc3)n2)cc1 the results were E coli WT exp inactive, PostGolgi yeast 95.4, PostGolgi ctrl 62.5 and EphB4 ephrin blk inactive.
For O=C(N/N=C/c1ccc(F)cc1)c1cc(-c2ccco2)nc2ccccc12 the results were E coli WT exp inactive, PostGolgi yeast inactive, PostGolgi ctrl inactive and EphB4 ephrin blk inactive.
`COc1ccc(Cn2nnc3c(=O)[nH]c(C(=O)NCCc4ccc(F)cc4)nc32)cc1OC` gave E coli WT exp inactive, tolC growth inh inactive, PostGolgi yeast inactive and PostGolgi ctrl 31.4.
For CCCNC(=S)N1CCC(c2nc3cc(C)c(C)cc3[nH]2)CC1 the results were E coli WT exp inactive, PostGolgi yeast inactive, PostGolgi ctrl inactive and EphB4 ephrin blk inactive.
Screening Cc1cccc(-c2cc3nc4c(c(N5CCCC(O)C5)n3n2)CCC4)c1 (centres undefined) returned E coli WT exp inactive, tolC growth inh inactive, PostGolgi yeast inactive, PostGolgi ctrl 79 and EphB4 ephrin blk inactive.
Cc1nn(CCCC(=O)Nc2sc3c(c2C#N)CCC3)c(C)c1[N+](=O)[O-] was read as E coli WT exp inactive, PostGolgi yeast inactive, PostGolgi ctrl inactive and EphB4 ephrin blk inactive.
For Cn1c(NC(=O)COc2ccccc2)cc(=O)n(C)c1=O the results were E coli WT exp inactive, PostGolgi yeast inactive, PostGolgi ctrl inactive and EphB4 ephrin blk inactive.
CCN(CC)c1cc(C)c2cc(NC(=O)CNC(C)=O)ccc2n1 was read as E coli WT exp inactive, tolC growth inh inactive, PostGolgi yeast inactive, PostGolgi ctrl 33 and EphB4 ephrin blk inactive.
O=C(c1ccc(Cl)cc1)N1CCCC(c2ccccc2)=N1 was read as E coli WT exp inactive, PostGolgi yeast inactive, PostGolgi ctrl 36 and EphB4 ephrin blk inactive.
CCOC(=O)c1c(C)oc2c1c1c(c3ccccc32)OCN(Cc2cccnc2)C1 was read as E coli WT exp inactive, tolC growth inh inactive, PostGolgi yeast inactive, PostGolgi ctrl 35 and EphB4 ephrin blk 16.
For O=C(NCC1CCCO1)c1sc(=S)n2c1[nH]c(=O)c1ccc(C(=O)N3CCCCC3)cc12 (centres undefined) the results were E coli WT exp inactive, tolC growth inh 67, PostGolgi yeast inactive, PostGolgi ctrl inactive and EphB4 ephrin blk inactive.
Screening O=C(c1ccco1)N1CCCC(c2ccccc2)C1 (centres undefined) returned E coli WT exp inactive, tolC growth inh inactive, PostGolgi yeast inactive, PostGolgi ctrl inactive and EphB4 ephrin blk inactive.
Screening COc1ccc2c(-c3ccccc3)cc(N3CCOCC3)nc2c1 returned E coli WT exp inactive, tolC growth inh 100, PostGolgi yeast inactive, PostGolgi ctrl inactive and EphB4 ephrin blk inactive.
Screening CCOC(=O)N1CCC(N(CCOC)C(=O)Nc2ccc(Cl)c(Cl)c2)CC1 returned E coli WT exp inactive, tolC growth inh inactive, PostGolgi yeast inactive and PostGolgi ctrl 64.
CC(=O)NC(C)C(=O)OCC(=O)c1ccc(Cl)s1 (centres undefined) was read as E coli WT exp inactive, tolC growth inh inactive, PostGolgi yeast inactive, PostGolgi ctrl 36 and EphB4 ephrin blk inactive.
COC(=O)c1ccc(NC(=O)c2cccc(Cl)c2)o1 was read as E coli WT exp inactive, PostGolgi yeast inactive, PostGolgi ctrl inactive and EphB4 ephrin blk inactive.
For CCOC(=O)c1c(-c2ccccc2)oc2ccc(OC(C)=O)cc12 the results were E coli WT exp inactive, PostGolgi yeast inactive, PostGolgi ctrl 32 and EphB4 ephrin blk inactive.
For COc1ccc(-n2c(COc3cccc4ccccc34)nnc2SCC(=O)NCc2ccco2)cc1 the results were E coli WT exp inactive, PostGolgi yeast inactive, PostGolgi ctrl inactive and EphB4 ephrin blk inactive.
For CCOC(=O)CSc1nc(C2CC2)nc2ccccc12 the results were E coli WT exp inactive, tolC growth inh inactive, PostGolgi yeast inactive, PostGolgi ctrl 39 and EphB4 ephrin blk inactive.
CCC(c1nnnn1CCOC)N1CCN(C(=O)c2ccco2)CC1 (centres undefined) was read as E coli WT exp inactive, tolC growth inh inactive, PostGolgi yeast inactive, PostGolgi ctrl inactive and EphB4 ephrin blk inactive.
Cc1csc(NC(=O)c2cccn2C)n1 was read as E coli WT exp inactive, PostGolgi yeast inactive, PostGolgi ctrl 31 and EphB4 ephrin blk inactive.
Screening Nc1cc(-c2ccc(Cl)cc2)nn1S(=O)(=O)c1cccc2nsnc12 returned E coli WT exp inactive, PostGolgi yeast 58.0, PostGolgi ctrl 65.7 and EphB4 ephrin blk inactive.
For O=C(NC(NNc1ccc([N+](=O)[O-])cc1)(C(F)(F)F)C(F)(F)F)c1ccccc1Cl the results were E coli WT exp inactive, PostGolgi yeast inactive, PostGolgi ctrl 44 and EphB4 ephrin blk inactive.
Screening CCOC(=O)c1cc(C)n(Cc2ccc(OCC)c(OC)c2)c1C returned E coli WT exp inactive, PostGolgi yeast inactive, PostGolgi ctrl inactive and EphB4 ephrin blk inactive.
`O=S(=O)(Nc1ccc(-c2nc3cccnc3s2)cc1)c1ccc(Cl)s1` gave E coli WT exp inactive, PostGolgi yeast inactive, PostGolgi ctrl 47.9 and EphB4 ephrin blk inactive.
`Clc1cccc(NCc2nnc(SCc3ccccc3Cl)o2)c1` gave E coli WT exp inactive, PostGolgi yeast inactive, PostGolgi ctrl 39.9 and EphB4 ephrin blk inactive.
Screening COc1ccc(NC(=O)CSc2nnc(CCC(=O)Nc3ccc(C)c(Cl)c3)n2C)cc1 returned E coli WT exp inactive, PostGolgi yeast inactive, PostGolgi ctrl inactive and EphB4 ephrin blk inactive.
COc1ccc(-n2c(-c3ccccc3)cc3c2CCCC3=O)cc1 was read as E coli WT exp inactive, PostGolgi yeast inactive, PostGolgi ctrl 68 and EphB4 ephrin blk inactive.
Screening CCOc1ccc(S(=O)(=O)Nc2cc(Cl)ccc2O)cc1 returned E coli WT exp inactive, tolC growth inh 67, PostGolgi yeast inactive, PostGolgi ctrl inactive and EphB4 ephrin blk inactive.
